High-throughput results: PubChem BioAssay, several laboratories
Shown are actives, neighbours in structure and some others; about 5.6% of the full set was active somewhere.
XBP1 UPR activ – activators of adaptive XBP1 UPR arm, primary screen, cell-based, CHO-XBP1 luciferase reporter, luminescence, uHTS. IRE1-XBP1 UPR activation; percent of tunicamycin response, DMSO as zero. activation, % at 20 µM. 0.33% of 330,000 active. AID 463104, 2010;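 active = versus positive control, 20 µM dose yields 30% or more activation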;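 note: 100% = tunicamycin at 10 µg/mL and 0% = DMSO only wells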
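Assay system: CHO-XBP1 luciferase reporter cells; Schedule: 6 h treatment, 37 °C; Detection: glow luminescence from Steady-Glo reagent; Benchmarks: high control tunicamycin 10 µg/mL final, low control DMSO vehicle only.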
CHOP inh – inhibitors of CHOP promoter induction, primary screen, cell-based, unfolded protein response, luciferase reporter | AID 2732, 2010 | inhibition, % at 10 µM | CHO-K1 CHOP-promoter luciferase, tunicamycin-induced, 15-18 h | 3.8% of 220,000 active;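 active = compounds that reduced the stress-induced luciferase reporter signal by more than about 70% of percent inhibition, limit read from the data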;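 note: 0% = tunicamycin plus vehicle and 100% = wells without tunicamycin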
aDG glyco up – activators of alpha-DG glycosylation, primary screen, uHTS, Pro5-aDG cells, AlphaScreen. activation, % at 10 µM. alpha-DG glycosylation AlphaScreen (IIH6); 0% Pro5, 100% B10-LARGE cell signal. 0.22% of 360,000 active;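 active = activation of at least 8% versus controls, or a plate z-score of at least 8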;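 note: Pro5 are CHO cells carrying HIG-tagged alpha-DG that lacks glycosylation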
GRIN3A LBD mod – binders of NR3A ligand-binding domain, primary screen, biophysical, differential scanning fluorimetry, uHTS | 2.5% of 340,000 active | Tm shift relative to glycine control, % at 25 µM | AID 1259313, 2017 | NR3A LBD differential scanning fluorimetry, Tm shift; 0% = protein alone, 100% = glycine-bound protein | Glutamate receptor ionotropic, NMDA 3A (GRIN3A) ligand-binding domain;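 active = melting temperature shift of at least 10% of the positive control shift, at one fixed dose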
CHOP UPR activ – activators of apoptotic CHOP UPR arm, primary screen, cell-based, CHO-CHOP luciferase reporter, luminescence, uHTS. activation, % at 10 µM. UPR activation; percent of tunicamycin response over DMSO baseline. 0.34% of 330,000 active. AID 449763, 2010;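 active = at 10 µM dose, activation of 40% or more, normalized to positive control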;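 note: 100% = tunicamycin at 10 µg/mL and 0% = DMSO alone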
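Dosing – one dose, 10 µM in 0.5% DMSO · System – CHO-CHOP cells, stable luciferase reporter of PERK-eIF2a-CHOP signalling · Input – 500 cells/well · Control set – tunicamycin 10 µg/mL final as positive, DMSO-only wells as negative · Timing – 6 h compound treatment, 37 °C · Measure – % activation vs tunicamycin · Technique – luminescence read with Steady-Glo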
MPTP inh – mitochondrial permeability transition pore inhibitors, primary screen, biochemical, isolated mouse mitochondria, absorbance. Ca2+ swelling absorbance, 30 min. inhibition, % at 10 µM. 1.4% of 360,000 active. AID 602449, 2012;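 active = inhibition of 50% or more, scaled per plate between neutral and stimulator controls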;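 note: 0% = DMSO wells given calcium and 100% = 1 mM EGTA wells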
CHOP inh conf – retest of CHOP induction inhibitors, confirmation, cell-based; 45% of 2,100 active; CHO-CHOP promoter luciferase reporter, tunicamycin-induced, luminescence; AID 504437, 2011; shares compounds with CHOP inh; inhibition, % at 10 µM;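 active = mean of three repeat readings of reporter signal inhibition above a set limit, cut at about 70% in these data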;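 note: 0% = tunicamycin plus vehicle and 100% = wells lacking tunicamycin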
UPR CHOP confirm – activators of apoptotic CHOP UPR arm, confirmation, cell-based, CHO-CHOP luciferase reporter, single concentration; shares compounds with CHOP UPR activ; CHO-CHOP cells, CHOP-luciferase reporter luminescence; percent of tunicamycin response, DMSO as zero; activation, % at 10 µM; 64% of 1,000 active; AID 463112, 2010; in the data active = activation above about 33%;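 note: 0% = DMSO wells and 100% = tunicamycin 10 µg/mL wells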
XBP1 UPR conf – IRE1-XBP1 UPR arm activators, confirmation, cell-based, CHO-XBP1 luciferase reporter, luminescence, single concentration. shares compounds with XBP1 UPR activ. activation, % at 20 µM. 63% of 1,000 active. AID 485299, 2010;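 active = reporter signal at least 30% of the positive control's activation in two or more of four replicate wells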;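 note: plate controls were DMSO negative control for no effect and tunicamycin 10 µg/mL positive control for full effect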
* = called active by the depositor; / = no result given.

SMILES	XBP1 UPR activ	CHOP inh	aDG glyco up	GRIN3A LBD mod	CHOP UPR activ	MPTP inh	CHOP inh conf	XBP1 UPR conf	others
O=C(NCC1OCCc2ccccc21)c1ccc(NC(=O)c2ccc(Cl)cc2)cc1 (stereo not given)	38*	103*	0	-7	2	1	57	25
CCOc1ccc(CCNC(=O)COC(=O)c2cc([N+](=O)[O-])ccc2N2CCOCC2)cc1OCC	-1	/	0	-1	2	-1	/	/
Cc1cc(NS(=O)(=O)c2ccc(Nc3nc(-c4ccc(O)cc4)cs3)cc2)no1	-1	28	0	4	-1	0	/	/
COc1ccc(/C=C/c2nc3ccccc3c(=O)o2)cc1	-10	/	0	-2	-9	-1	/	/
Cc1cc(C)c(NC(=O)CN2C(=O)NC3(CCc4ccccc43)C2=O)c(Cl)c1 (stereo not given)	-3	/	0	1	0	1	/	/
O=C(N/N=C/c1ccc(OC(F)F)cc1OC(F)F)c1ccc(Br)cc1	1	34	0	-2	-2	18	/	/
N#C/C(=C/c1ccc(OC(=O)c2ccc(Br)s2)cc1)c1nc2ccccc2[nH]1	/	/	-1	3	/	0	/	/
COc1cc(NC(=O)c2ccco2)c(C(=O)OCC(=O)c2c[nH]c3ccccc23)cc1OC	131*	107*	-1	14*	0	11	42	152*
CCN(CC)c1ccc2cc(-c3nc4ccccc4[nH]3)c(=O)oc2c1	45*	100*	2	-403	22	0	41	21
CC(C)CCn1c(=O)c(C(=O)N/N=C/c2cccc(F)c2)c(O)c2ccccc21	37*	106*	1	0	6	32	90*	4
Cc1nn(Cc2c(F)c(F)c(F)c(F)c2F)c(C)c1NC(=O)c1nn(C)c(C)c1Br	-2	/	0	1	1	2	/	/
COc1ccc(S(=O)(=O)N2CCC(C(=O)NCCC(=O)NCc3ccccc3OC)CC2)cc1	-2	/	2	3	0	-2	/	/
COc1ccc(-c2nn(-c3ccccc3)cc2/C=N/N2C(=O)CSC2=S)cc1	39*	112*	0	-1	22	2	77*	27*
COc1ccc(OC)c(NC(=O)Cc2csc(NC(=O)Nc3ccccc3OC)n2)c1	-4	/	0	2	-2	0	/	/
C=CCn1c(O)c(C2=c3ccccc3=NC2=O)sc1=Nc1ccc(O)cc1	34*	104*	0	-1	0	5	38	32*
Cc1nn(Cc2c(Cl)cccc2Cl)c(C)c1NC(=O)c1cn(-c2ccccc2)nc1-c1ccccc1	78*	109*	-1	0	146*	3	106*	85*	UPR CHOP confirm=76*
COc1ccc(C(=O)Cn2c(C)nc([N+](=O)[O-])c2Br)cc1	-2	-156	0	-2	4	4	/	/
CC(C)CC(NC(=O)c1ccc(Cl)cc1)C(=O)OCC(=O)c1ccc2c(c1)NC(=O)CO2 (stereo not given)	49*	107*	-1	5	37	0	74*	99*
Cc1cc(C)c(OCCNCc2ccccc2)c(C)c1	4	/	0	-1	0	0	/	/
CCOC(=O)C(C)N1C(=O)S/C(=C\c2ccc(-c3ccccc3C(=O)O)o2)C1=O (stereo not given)	-7	/	0	3	0	1	/	/
COc1ccc(OC)c2sc(NC(=O)c3ccc(Cl)s3)nc12	97*	103*	0	-5	4	2	86*	26
CCOC(=O)c1ccc(S(=O)(=O)N2CCC(C(=O)NCC3CCCCC3)CC2)cc1	-3	/	0	-2	2	0	/	/
O=c1cc(C(Cl)(Cl)Cl)oc2c1ccc1ccccc12	163*	100*	0	2	47*	-1	-10	286*	UPR CHOP confirm=33*
CCN(CC)CCn1c(SCC(=O)Nc2ccc(F)cc2)nc2c(sc3ccccc32)c1=O	166*	104*	/	/	9	/	90*	228*
COc1ccc(-c2[nH]c(-c3ccc(Cl)cc3)nc2SCC(=O)Nc2nccs2)cc1	46*	98*	0	11*	1	4	33	12
SMILES	XBP1 UPR activ	CHOP inh	aDG glyco up	GRIN3A LBD mod	CHOP UPR activ	MPTP inh	CHOP inh conf	XBP1 UPR conf	others
Nc1nc(SCc2ccc(Cl)cc2Cl)nc2nc3c(cc12)CCCC3	59*	103*	0	-3	3	7	-38	133*
Cc1ccc2nsnc2c1NC(=O)c1ccc(-c2cc(Cl)ccc2Cl)o1	96*	101*	-1	2	34	-2	62	104*
NC(=O)CC(NC(=O)Cc1cccc2ccccc12)c1ccc(NCCOc2ccccc2)c([N+](=O)[O-])c1 (stereo not given)	48*	101*	0	0	2	1	112*	39*
CCN(CC)CCNC(=S)N1CCn2c(nc3ccccc32)C1	2	-38	0	-2	1	29	/	/
CCc1nc(N=Nc2c(O)[nH]c3ccccc23)c2c3c(sc2n1)CCC3	35*	101*	0	-1	94*	4	35	168*	UPR CHOP confirm=76*
CCOC(=O)c1c(NC(C)=O)sc2c(OCC(O)CNC(C)(C)C)c(Br)ccc12 (stereo not given)	62*	105*	-1	-2	1	-2	62	111*
Cn1c(=O)n(CCO)c(=O)c2c1nc(Br)n2Cc1ccccc1	-3	/	0	-1	0	0	/	/
Cc1cc(C)c(NC(=O)CNC(=O)CN(C)Cc2ccc(Br)s2)c(C)c1	-2	/	0	-1	0	1	/	/
CC(C)(C)OC(=O)N[C@H]1C=C[C@@H](OC(=O)CC(=O)OCC(F)(F)F)C1	2	/	0	-2	0	-1	/	/
